Source: ChEMBL document CHEMBL2321812 (J Med Chem, 2013)
Activity calls are given as the source filed them. The calls are words filed in the database; no cut-off is given here.

Key:
[1] = Cmax in male ICR mouse at 5 mg/kg, ip; assay type: ADME, organism-based; design: dose 5 mg/kg, route intraperitoneal; settings: in vivo
Method in brief: (§1)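 Male and female ICR mice (18.2-26.0 g) got 5 mg/kg i.p. in 5% DMSO/50% PEG400/45% saline. Terminal cardiac blood was drawn after CO2 euthanasia at 5, 15, 30 min and 1, 2, 4, 8, 24 h.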

[2] = AUC (0 to t) in female ICR mouse at 5 mg/kg, po; assay type: ADME, organism-based; design: dose 5 mg/kg, route oral; settings: plasma
Method in brief: (§2)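 Oral gavage at 5 mg/kg in 10% NMP/60% PEG400/30% saline to overnight-fasted (10-15 h) male and female ICR mice (18.2-26.0 g). Blood was taken by cardiac puncture after CO2 euthanasia at 5, 15, 30 min and 1, 2, 4, 8, 24 h.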

Mus musculus [3] = experiment: Bioavailability in female ICR mouse measured from AUC (0 to t) at 5 mg/kg, ip; assay type: ADME, organism-based; settings: in vivo
Method in brief: (§3)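 Intraperitoneal dosing was 5 mg/kg, referenced to 1 mg/kg i.v., both in 5% DMSO/50% PEG400/45% saline, in male and female ICR mice. Plasma was sampled from 5 min to 24 h and measured by HPLC-MS/MS.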

[4] = Cmax in female ICR mouse at 1 mg/kg, iv; assay type: ADME, organism-based; design: dose 1 mg/kg, route intravenous; settings: in vivo
Method in brief: (§4)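 Single 1 mg/kg i.v. injection to male and female ICR mice (18.2-26.0 g) in 5% DMSO/50% PEG400/45% saline. Blood was taken by cardiac puncture after CO2 euthanasia at 5, 15, 30 min and 1, 2, 4, 8, 24 h post dose.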

[5] = Mean residence time (0 to infinity) in male ICR mouse at 5 mg/kg, po; assay type: ADME, organism-based; design: dose 5 mg/kg, route oral; settings: in vivo; method in brief: as §2
[6] = Cmax in female ICR mouse at 5 mg/kg, po; assay type: ADME, organism-based; design: dose 5 mg/kg, route oral; settings: in vivo; method in brief: as §2
[7] = Cmax in male ICR mouse at 5 mg/kg, po; assay type: ADME, organism-based; design: dose 5 mg/kg, route oral; settings: in vivo; method in brief: as §2
[8] = Cmax in female ICR mouse at 5 mg/kg, ip; assay type: ADME, organism-based; design: dose 5 mg/kg, route intraperitoneal; settings: in vivo; method in brief: as §1
[9] = Oral bioavailability in female ICR mouse measured from AUC (0 to t) at 5 mg/kg; assay type: ADME, organism-based; settings: in vivo
Method in brief: (§5)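 Oral 5 mg/kg (10% NMP/60% PEG400/30% saline, after 10-15 h fast) was compared with 1 mg/kg i.v. (5% DMSO/50% PEG400/45% saline) in male and female ICR mice. Plasma from 5 min to 24 h was measured by HPLC-MS/MS.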

[10] = AUC (0 to t) in male ICR mouse at 1 mg/kg, iv; assay type: ADME, organism-based; design: dose 1 mg/kg, route intravenous; settings: plasma; method in brief: as §4
[11] = Tmax in female ICR mouse at 5 mg/kg, ip; assay type: ADME, organism-based; design: dose 5 mg/kg, route intraperitoneal; settings: in vivo; method in brief: as §1
[12] = Half life in female ICR mouse at 5 mg/kg, ip; assay type: ADME, organism-based; design: dose 5 mg/kg, route intraperitoneal; settings: in vivo; method in brief: as §1
[13] = Tmax in female ICR mouse at 5 mg/kg, po; assay type: ADME, organism-based; design: dose 5 mg/kg, route oral; settings: in vivo; method in brief: as §2
[14] = Half life in male ICR mouse at 5 mg/kg, ip; assay type: ADME, organism-based; design: dose 5 mg/kg, route intraperitoneal; settings: in vivo; method in brief: as §1
Mus musculus [15] = experiment: Bioavailability in male ICR mouse measured from AUC (0 to t) at 5 mg/kg, ip; assay type: ADME, organism-based; settings: in vivo; method in brief: as §3
[16] = Mean residence time (0 to infinity) in male ICR mouse at 1 mg/kg, iv; assay type: ADME, organism-based; design: dose 1 mg/kg, route intravenous; settings: in vivo; method in brief: as §4
[17] = Mean residence time (0 to infinity) in female ICR mouse at 1 mg/kg, iv; assay type: ADME, organism-based; design: dose 1 mg/kg, route intravenous; settings: in vivo; method in brief: as §4
[18] = Tmax in male ICR mouse at 5 mg/kg, po; assay type: ADME, organism-based; design: dose 5 mg/kg, route oral; settings: in vivo
Method in brief: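 Male and female ICR mice (18.2-26.0 g), fasted overnight (10-15 h) before oral dosing; single gavage at 5 mg/kg in 10% NMP, 60% PEG400, 30% saline. Blood taken by cardiac puncture after CO2 euthanasia at 5, 15, 30 min and 1, 2, 4, 8, 24 h. Heparinised plasma assayed by HPLC-MS/MS. Tmax is the time to reach Cmax.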

[19] = AUC (0 to t) in female ICR mouse at 1 mg/kg, iv; assay type: ADME, organism-based; design: dose 1 mg/kg, route intravenous; settings: plasma; method in brief: as §4
[20] = AUC (0 to infinity) in female ICR mouse at 5 mg/kg, po; assay type: ADME, organism-based; design: time infinity, dose 5 mg/kg, route oral; settings: plasma; method in brief: as §2
[21] = Half life in female ICR mouse at 1 mg/kg, iv; assay type: ADME, organism-based; design: dose 1 mg/kg, route intravenous; settings: in vivo; method in brief: as §4
[22] = AUC (0 to t) in male ICR mouse at 5 mg/kg, ip; assay type: ADME, organism-based; design: dose 5 mg/kg, route intraperitoneal; settings: plasma; method in brief: as §1
[23] = Tmax in male ICR mouse at 1 mg/kg, iv; assay type: ADME, organism-based; design: dose 1 mg/kg, route intravenous; settings: in vivo; method in brief: as §4
[24] = Cmax in male ICR mouse at 1 mg/kg, iv; assay type: ADME, organism-based; design: dose 1 mg/kg, route intravenous; settings: in vivo; method in brief: as §4
Cytochrome P450 3A4 = Cytochrome P450 3A4 (Homo sapiens, UniProt P08684); experiment: Inhibition of CYP3A4 (unknown origin)
Cytochrome P450 3A4, sequence (P08684 whole entry): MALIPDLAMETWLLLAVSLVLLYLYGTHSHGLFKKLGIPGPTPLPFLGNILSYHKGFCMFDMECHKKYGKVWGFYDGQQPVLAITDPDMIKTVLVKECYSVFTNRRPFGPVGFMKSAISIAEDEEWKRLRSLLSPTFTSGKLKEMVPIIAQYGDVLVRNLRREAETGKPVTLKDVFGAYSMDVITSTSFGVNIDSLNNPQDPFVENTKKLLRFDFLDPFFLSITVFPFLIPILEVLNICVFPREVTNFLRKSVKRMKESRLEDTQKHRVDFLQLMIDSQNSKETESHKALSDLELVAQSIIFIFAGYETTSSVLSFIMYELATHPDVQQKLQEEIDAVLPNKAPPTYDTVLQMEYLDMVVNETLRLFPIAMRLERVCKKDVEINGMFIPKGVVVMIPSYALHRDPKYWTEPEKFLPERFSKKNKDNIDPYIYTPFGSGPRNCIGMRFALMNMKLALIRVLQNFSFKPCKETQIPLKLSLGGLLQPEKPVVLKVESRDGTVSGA

[25] = Bioavailability in male ICR mouse measured from AUC (0 to infinity) at 5 mg/kg, ip; assay type: ADME, organism-based; settings: in vivo; method in brief: as §3
[26] = Apparent volume of distribution in male ICR mouse at 1 mg/kg, iv; assay type: ADME, organism-based; design: dose 1 mg/kg, route intravenous; settings: in vivo, read-out: Vz; method in brief: as §4
[27] = Oral bioavailability in male ICR mouse measured from AUC (0 to infinity) at 5 mg/kg; assay type: ADME, organism-based; settings: in vivo; method in brief: as §5
[28] = Mean residence time (0 to infinity) in male ICR mouse at 5 mg/kg, ip; assay type: ADME, organism-based; design: dose 5 mg/kg, route intraperitoneal; settings: in vivo; method in brief: as §1
[29] = AUC (0 to infinity) in male ICR mouse at 1 mg/kg, iv; assay type: ADME, organism-based; design: time infinity, dose 1 mg/kg, route intravenous; settings: plasma; method in brief: as §4
[30] = Mean residence time (0 to infinity) in female ICR mouse at 5 mg/kg, ip; assay type: ADME, organism-based; design: dose 5 mg/kg, route intraperitoneal; settings: in vivo; method in brief: as §1
[31] = AUC (0 to t) in female ICR mouse at 5 mg/kg, ip; assay type: ADME, organism-based; design: dose 5 mg/kg, route intraperitoneal; settings: plasma; method in brief: as §1
[32] = AUC (0 to infinity) in male ICR mouse at 5 mg/kg, ip; assay type: ADME, organism-based; design: time infinity, dose 5 mg/kg, route intraperitoneal; settings: plasma; method in brief: as §1
[33] = target: Poly [ADP-ribose] polymerase 1 (Homo sapiens) (UniProt P09874); experiment: Inhibition of PARP1 (unknown origin) up to 20 uM by NAD+-dependent autopoly(ADP ribosyl)lation assay
Poly [ADP-ribose] polymerase 1 (Homo sapiens), sequence (P09874 whole entry): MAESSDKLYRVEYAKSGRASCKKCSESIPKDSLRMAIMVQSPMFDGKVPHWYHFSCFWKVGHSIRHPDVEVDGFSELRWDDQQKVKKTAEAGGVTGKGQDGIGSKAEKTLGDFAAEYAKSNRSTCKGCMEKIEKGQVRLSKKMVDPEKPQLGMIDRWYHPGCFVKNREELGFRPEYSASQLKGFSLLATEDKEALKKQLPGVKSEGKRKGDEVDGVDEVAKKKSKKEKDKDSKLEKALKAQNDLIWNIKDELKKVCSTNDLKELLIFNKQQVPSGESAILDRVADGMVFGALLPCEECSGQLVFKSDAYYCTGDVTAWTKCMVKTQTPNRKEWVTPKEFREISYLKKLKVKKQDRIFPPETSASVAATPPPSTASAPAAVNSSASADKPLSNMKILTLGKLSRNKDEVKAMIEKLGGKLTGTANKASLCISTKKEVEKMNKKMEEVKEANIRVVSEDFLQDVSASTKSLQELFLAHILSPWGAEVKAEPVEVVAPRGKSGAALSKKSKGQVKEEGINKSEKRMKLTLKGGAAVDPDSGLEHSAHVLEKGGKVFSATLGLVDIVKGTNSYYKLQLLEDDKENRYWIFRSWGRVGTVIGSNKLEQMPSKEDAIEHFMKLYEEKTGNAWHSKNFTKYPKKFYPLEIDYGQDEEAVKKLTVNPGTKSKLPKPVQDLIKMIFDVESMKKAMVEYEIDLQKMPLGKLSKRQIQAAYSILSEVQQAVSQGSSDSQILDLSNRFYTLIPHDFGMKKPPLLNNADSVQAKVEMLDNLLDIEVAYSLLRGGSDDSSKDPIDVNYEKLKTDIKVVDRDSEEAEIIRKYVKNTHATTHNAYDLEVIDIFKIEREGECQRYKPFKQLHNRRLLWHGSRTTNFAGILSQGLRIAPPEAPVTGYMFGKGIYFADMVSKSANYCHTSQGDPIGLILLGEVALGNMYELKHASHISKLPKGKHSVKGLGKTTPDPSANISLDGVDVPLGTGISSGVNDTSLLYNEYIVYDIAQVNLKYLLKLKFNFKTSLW
Method in brief: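 PARP1 was tested with a chemiluminescent poly(ADP-ribosyl)ation assay kit over a range of concentrations. Each point was run in duplicate and the experiment was done twice. Luminescence was read and IC50 was fitted to a Langmuir binding isotherm.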

[34] = Clearance in female ICR mouse at 1 mg/kg, iv; assay type: ADME, organism-based; design: dose 1 mg/kg, route intravenous; settings: in vivo; method in brief: as §4
[35] = Tmax in male ICR mouse at 5 mg/kg, ip; assay type: ADME, organism-based; design: dose 5 mg/kg, route intraperitoneal; settings: in vivo; method in brief: as §1
[36] = Half life in female ICR mouse at 5 mg/kg, po; assay type: ADME, organism-based; design: dose 5 mg/kg, route oral; settings: in vivo; method in brief: as §2
[37] = Tmax in female ICR mouse at 1 mg/kg, iv; assay type: ADME, organism-based; design: dose 1 mg/kg, route intravenous; settings: in vivo; method in brief: as §4
[38] = Apparent volume of distribution in female ICR mouse at 1 mg/kg, iv; assay type: ADME, organism-based; design: dose 1 mg/kg, route intravenous; settings: in vivo, read-out: Vz; method in brief: as §4
[39] = Mean residence time (0 to infinity) in female ICR mouse at 5 mg/kg, po; assay type: ADME, organism-based; design: dose 5 mg/kg, route oral; settings: in vivo; method in brief: as §2
[40] = Half life in male ICR mouse at 5 mg/kg, po; assay type: ADME, organism-based; design: dose 5 mg/kg, route oral; settings: in vivo; method in brief: as §2
[41] = Oral bioavailability in female ICR mouse measured from AUC (0 to infinity) at 5 mg/kg; assay type: ADME, organism-based; settings: in vivo; method in brief: as §5
[42] = Bioavailability in female ICR mouse measured from AUC (0 to infinity) at 5 mg/kg, ip; assay type: ADME, organism-based; settings: in vivo; method in brief: as §3
[43] = AUC (0 to infinity) in female ICR mouse at 1 mg/kg, iv; assay type: ADME, organism-based; design: time infinity, dose 1 mg/kg, route intravenous; settings: plasma; method in brief: as §4
[44] = Clearance in male ICR mouse at 1 mg/kg, iv; assay type: ADME, organism-based; design: dose 1 mg/kg, route intravenous; settings: in vivo; method in brief: as §4
[45] = AUC (0 to t) in male ICR mouse at 5 mg/kg, po; assay type: ADME, organism-based; design: dose 5 mg/kg, route oral; settings: plasma; method in brief: as §2
[46] = AUC (0 to infinity) in male ICR mouse at 5 mg/kg, po; assay type: ADME, organism-based; design: time infinity, dose 5 mg/kg, route oral; settings: plasma; method in brief: as §2
[47] = Oral bioavailability in male ICR mouse measured from AUC (0 to t) at 5 mg/kg; assay type: ADME, organism-based; settings: in vivo; method in brief: as §5
[48] = AUC (0 to infinity) in female ICR mouse at 5 mg/kg, ip; assay type: ADME, organism-based; design: time infinity, dose 5 mg/kg, route intraperitoneal; settings: plasma; method in brief: as §1

Cmax [1]: 2360 ng/mL
AUC(0-t) [2]: 6740 ng·h/mL
F (Mus musculus [3]): 152%
Cmax [4]: 462 ng/mL
MRT inf [5]: 5.1 h
Cmax [6]: 871 ng/mL
Cmax [7]: 967 ng/mL
Cmax [8]: 2660 ng/mL
bioavailability [9]: 72.7%
AUC(0-t) [10]: 1420 ng·h/mL
Tmax [11]: 0.5 h
half-life [12]: 2.73 h
Tmax [13]: 2 h
half-life [14]: 2.89 h
F (Mus musculus [15]): 157%
MRT inf [16]: 4.1 h
MRT inf [17]: 4.8 h
Tmax [18]: 0.25 h
AUC(0-t) [19]: 1850 ng·h/mL
AUC(0-inf) [20]: 6750 ng·h/mL
half-life [21]: 3.46 h
AUC(0-t) [22]: 11200 ng·h/mL
Tmax [23]: 0.25 h
Cmax [24]: 434 ng/mL
IC50 (Cytochrome P450 3A4): > 25 µM
bioavailability [25]: 133%
Vd [26]: 2.7 L/kg
bioavailability [27]: 99%
MRT inf [28]: 4.8 h
AUC(0-inf) [29]: 1680 ng·h/mL
MRT inf [30]: 4.6 h
AUC(0-t) [31]: 14100 ng·h/mL
AUC(0-inf) [32]: 11200 ng·h/mL
inhibition [33]: inactive
clearance [34]: 7.17 mL/min/kg
Tmax [35]: 0.5 h
half-life [36]: 2.63 h
Tmax [37]: 0.5 h
Vd [38]: 2.2 L/kg
MRT inf [39]: 5.1 h
half-life [40]: 2.6 h
bioavailability [41]: 59%
bioavailability [42]: 122%
AUC(0-inf) [43]: 2300 ng·h/mL
clearance [44]: 10 mL/min/kg
AUC(0-t) [45]: 8250 ng·h/mL
AUC(0-inf) [46]: 8270 ng·h/mL
bioavailability [47]: 116%
AUC(0-inf) [48]: 14100 ng·h/mL
Compound: CS(=O)(=O)c1ccc(-c2nnc(/C=C/c3nnc(-c4ccc(C#N)cc4)o3)n2-c2ccccc2Cl)nc1
